Data published in ChEMBL document CHEMBL1127791, “Design, synthesis, and biological evaluation of cosalane, a novel anti-HIV agent which inhibits multiple features of virus reproduction” (J Med Chem, 1994).

Experiments:
[1] = test system: Human immunodeficiency virus; experiment: Effective concentration required for antiviral activity against HIV strain SKI by XTT assay; format: functional, organism-based; conditions: Human immunodeficiency virus 1
Method in brief: (§1)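 CEM-SS cells, 5000/well in RPMI 1640 with 5% FBS, 2 mM L-glutamine and gentamycin, were infected with each HIV strain at MOI 0.01 with serially diluted drug. They were incubated 6 days at 37 °C in 5% CO₂. Viability was read by XTT, and EC₅₀ for protection from virus-induced killing was calculated.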

[2] = test system: Human immunodeficiency virus; experiment: Effective concentration required for antiviral activity against HIV strain 214 by XTT assay; format: functional, organism-based; conditions: Human immunodeficiency virus 1; method in brief: as §1
[3] = test system: Human immunodeficiency virus; experiment: Effective concentration required for antiviral activity against HIV strain 205 by XTT assay; format: functional, organism-based; conditions: Human immunodeficiency virus 1; method in brief: as §1
[4] = test system: Human immunodeficiency virus; experiment: Effective concentration required for antiviral activity against HIV strain WEJO (syncytia inducing) by XTT assay; format: functional, organism-based; conditions: Human immunodeficiency virus 1
BxT = experiment: Effective concentration required for antiviral activity against BxT cell line of 174xCEM cells of Human by XTT assay; format: functional, cell-based
Method in brief: (§2)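 Human T, B or macrophage-type cell lines were infected with HIV-1 RF in complete RPMI medium with serially diluted drug and cultured 6 days at 37 °C. Inhibition was read by XTT in cytopathically infected cells, or by supernatant RT activity or p24 ELISA in noncytopathically infected cells. EC₅₀ was calculated.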

[5] = test system: Human immunodeficiency virus; experiment: Effective concentration required for antiviral activity against HIV strain LAV by XTT assay; format: functional, organism-based; conditions: Human immunodeficiency virus 1; method in brief: as §1
MT2 = experiment: Effective concentration required for antiviral activity against HIV strain IIIB in MT-2 cells by XTT assay; format: functional, cell-based; conditions: Homo sapiens
Method in brief: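 HIV-1 IIIB was tested in MT-2 cells in a microtiter XTT cytopathicity assay. Serially diluted drug was added to cells infected at MOI 0.01 and incubated 6 days at 37 °C in 5% CO₂. EC₅₀ for cellular protection was calculated from XTT viability.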

[6] = test system: Human immunodeficiency virus; experiment: Effective concentration required for antiviral activity against HIV strain RF by XTT assay; format: functional, organism-based; conditions: Human immunodeficiency virus 1; method in brief: as §1
[7] = test system: Human immunodeficiency virus; experiment: Effective concentration required for antiviral activity against HIV strain G9106 (AZT-resistant strain) by XTT assay; format: functional, organism-based; conditions: Human immunodeficiency virus 1; method in brief: as §1
[8] = test system: Human immunodeficiency virus; experiment: Effective concentration required for antiviral activity against HIV strain A17 (pyridinone-resistant strain) by XTT assay; format: functional, organism-based; conditions: Human immunodeficiency virus 1; method in brief: as §1
B(EBV+) = experiment: Effective concentration required for antiviral activity against B(EBV+) cell line of AA5 cells of Human by XTT assay; format: functional, cell-based; method in brief: as §2
[9] = test system: Human immunodeficiency virus; experiment: Effective concentration required for antiviral activity against HIV strain BAKI (syncytia inducing) by XTT assay; format: functional, organism-based; conditions: Human immunodeficiency virus 1
[10] = test system: Human immunodeficiency virus; experiment: Effective concentration required for antiviral activity against HIV strain VIHU (nonsyncytia inducing) by XTT assay; format: functional, organism-based; conditions: Human immunodeficiency virus 1
[11] = test system: Human immunodeficiency virus; experiment: Effective concentration required for antiviral activity against HIV strain G by XTT assay; format: functional, organism-based; conditions: Human immunodeficiency virus 1; method in brief: as §1
M = experiment: Effective concentration required for antiviral activity against M cell line of macrophage cells of Human by p24 ELISA
PBL = experiment: Effective concentration required for antiviral activity against lymphocyte cell line of PBL cells of Human by […]; format: functional, cell-based
Method in brief: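 PHA-stimulated fresh human PBLs were infected with clinical HIV-1 isolate WEJO in the presence of drug. Culture supernatants were assayed for RT and/or p24 by antigen-capture ELISA to give EC₅₀.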

[12] = test system: Human immunodeficiency virus; experiment: Effective concentration required for antiviral activity against HIV strain PM16 by XTT assay; format: functional, organism-based; conditions: Human immunodeficiency virus 1; method in brief: as §1
[13] = test system: Human immunodeficiency virus 2; experiment: Effective concentration required for antiviral activity against HIV strain MS (HIV-2) by XTT assay; format: functional, organism-based; method in brief: as §1
[14] = test system: Human immunodeficiency virus; experiment: Effective concentration required for antiviral activity against HIV strain WOME (syncytia inducing) by XTT assay; format: functional, organism-based; conditions: Human immunodeficiency virus 1
[15] = test system: Human immunodeficiency virus; experiment: Effective concentration required for antiviral activity against HIV strain TP1 by XTT assay; format: functional, organism-based; conditions: Human immunodeficiency virus 1; method in brief: as §1
MT4 = experiment: Effective concentration required for antiviral activity against T (HTLV-1+)cell line of MT-4 cells of Human by XTT assay; format: functional, cell-based; method in brief: as §2
CEM-SS [16] = experiment: Effective concentration required for antiviral activity against HIV strain IIIB in CEM-SS cells by XTT assay; format: functional, cell-based; conditions: Homo sapiens; method in brief: as §1
[17] = test system: Human immunodeficiency virus; experiment: Effective concentration required for antiviral activity against HIV strain MN by XTT assay; format: functional, organism-based; conditions: Human immunodeficiency virus 1; method in brief: as §1
CEM-SS [18] = experiment: Effective concentration required for antiviral activity against T cell line of CEM-SS cells of Human by XTT assay; format: functional, cell-based; method in brief: as §2
U-937 = experiment: Effective concentration required for antiviral activity against Macrophage cell line of U937 cells of Human by XTT assay; format: functional, cell-based; method in brief: as §2
[19] = test system: Human immunodeficiency virus; experiment: Effective concentration required for antiviral activity against HIV strain MCK by XTT assay; format: functional, organism-based; conditions: Human immunodeficiency virus 1; method in brief: as §1

Compound | EC50 [1] [nM] | EC50 [2] [nM] | EC50 [3] [nM] | EC50 [4] [nM] | EC50 (BxT) [nM] | EC50 [5] [nM] | EC50 (MT2) [nM] | EC50 [7] [nM] | EC50 [8] [nM] | EC50 (B(EBV+)) [nM] | EC50 [9] [nM] | EC50 [10] [nM] | EC50 [11] [nM] | EC50 (M) [nM] | EC50 (PBL) [nM] | EC50 [12] [nM] | EC50 [13] [nM] | EC50 [14] [nM] | EC50 [15] [nM] | EC50 (MT4) [nM] | also measured
CC(C)CCCC(C)[C@H]1CC[C@H]2[C@@H]3CCC4C[C@@H](CCC=C(c5cc(Cl)c(O)c(C(=O)O)c5)c5cc(Cl)c(O)c(C(=O)O)c5)CC[C@]4(C)[C@H]3CC[C@]12C (stereo partly specified) | 20600 | 7100 | 6700 | 44800 | 6100 | 14400 | 3400 | 6600 | 4300 | 6600 | 48100 | 80200 | 2200 | 19700 | 44800 | 6600 | 22500 | 69900 | 6500 | 20000 | EC50 [6]: 1700 nM; EC50 (CEM-SS [16]): 6800 nM; EC50 [17]: 8800 nM; EC50 (CEM-SS [18]): 5100 nM; EC50 (U-937): 7400 nM; EC50 [19]: 2100 nM
Cc1cn([C@H]2C[C@H](N=[N+]=[N-])[C@@H](CO)O2)c(=O)[nH]c1=O [ZIDOVUDINE] | 13 | 9 | 9 | 18 | 55 | 8 | 3 | > 100 | 2 | 1 | 10 | 20 | 2 | 15 | 29 | 11 | 2 | 6 | 6 | 85 | EC50 (CEM-SS [16]): 4 nM; EC50 [17]: 4 nM; EC50 (CEM-SS [18]): 95 nM; EC50 (U-937): 30 nM; EC50 [19]: 2 nM
